Measurements: PubChem BioAssay
Activity calls are given as the source filed them.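 The calls were made as follows, unless noted: active = Her2 level under about 52% in both replicate screens, with viability over 70% of control (limit read from the data); inconclusive = Her2 under the limit in one screen only, or viability under 70%; inactive = Her2 level above the set limit.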

Legend:
[1] = reducers of endogenous Her2 protein level, primary screen, SKBR3 breast tumor cells, AlphaScreen, ATP viability (AID 461); settings: 18-24 h, measured here: SKBR3 viability, ATP luminescence, at 10 µM;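 as to Her2 level: lower value means less Her2 protein in the cells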;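 as to viability: percent of carrier control wells set as 100% viability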
[2] = target: Receptor tyrosine-protein kinase erbB-2 (Homo sapiens) (UniProt P04626); experiment: as above; settings: 18-24 h, at 10 µM, stronger effect = lower value
[3] = SK-BR-3 cell growth inhibitors, pilot screen, 24 h, human (AID 572;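 active = viability at or below 10% of carrier control in both of two separate runs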;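 also: compound exposure lasted between 18 and 24 h rather than exactly 24 h; 100% = carrier-treated control wells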); settings: SK-BR-3 viability, CellTiter-Glo luminescence, at 10 µM, stronger effect = lower value
[4] = HUVEC growth inhibition – cell-based, human, primary screen (AID 575;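 active = viability at or below 30% in both replicate assays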;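 also: 100% = median of untreated cell wells with 0.1% DMSO on each plate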); settings: HUVEC proliferation, CellTiter-Glo luminescence, 72 h; at 10 µM; stronger effect = lower value
How it was run: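 Timing: 72 h treatment at 37 °C; material: HUVEC primary cells; technique: CellTiter-Glo luminescence measuring cellular ATP; controls: vehicle and MePR control wells; measure: percent of median DMSO-control luminescence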

[5] = growth inhibitors of H69AR lung tumor, primary screen, human, duplicate replicates (AID 580;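 active = viability at or under a set limit in both replicates, limit being median viability minus 3 SD, cut at about 48% in these data, passing the limit was not always enough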;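 also: 100% = mean luminescence of untreated wells and 0% = no signal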); settings: H69AR lung tumor cells viability, ATP luminescence, 72 h; at 10 µM; stronger effect = lower value
[6] = reversal of MRP1-mediated doxorubicin resistance, pilot screen, H69AR cells, doxorubicin co-treatment (AID 601;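 active = viability loss from added drug above about 55%, and viability with drug at most 40%, in both replicates, limit read from the data, passing the limit was not always enough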); settings: CellTiter-Glo, 72 h, at 10 µM; for differential viability (reversal): stronger effect = higher value
[7] = 384-well plate pilot, post-Golgi transport modulator project, inhibition of yeast transport mutant growth (AID 636; in the data active = inhibition above about 31%); settings: absorbance 615 nm, about 18 h, stronger effect = higher value
[8] = growth suppression of yeast trafficking mutant, preliminary HTS, modulators of trafficking downstream of Golgi apparatus project, 1536-format plate, OD 615 nm (AID 637; in the data active = inhibition above about 30%); settings: yeast transport mutant growth, absorbance 615 nm, 18 h; stronger effect = higher value
[9] = H69AR cells + 2 uM doxorubicin, measured here: viability with 2 uM doxorubicin, stronger effect = lower value
[10] = H69AR cells, compound alone cytotoxicity

Chain of Receptor tyrosine-protein kinase erbB-2 (Homo sapiens) (P04626 whole entry, looked up): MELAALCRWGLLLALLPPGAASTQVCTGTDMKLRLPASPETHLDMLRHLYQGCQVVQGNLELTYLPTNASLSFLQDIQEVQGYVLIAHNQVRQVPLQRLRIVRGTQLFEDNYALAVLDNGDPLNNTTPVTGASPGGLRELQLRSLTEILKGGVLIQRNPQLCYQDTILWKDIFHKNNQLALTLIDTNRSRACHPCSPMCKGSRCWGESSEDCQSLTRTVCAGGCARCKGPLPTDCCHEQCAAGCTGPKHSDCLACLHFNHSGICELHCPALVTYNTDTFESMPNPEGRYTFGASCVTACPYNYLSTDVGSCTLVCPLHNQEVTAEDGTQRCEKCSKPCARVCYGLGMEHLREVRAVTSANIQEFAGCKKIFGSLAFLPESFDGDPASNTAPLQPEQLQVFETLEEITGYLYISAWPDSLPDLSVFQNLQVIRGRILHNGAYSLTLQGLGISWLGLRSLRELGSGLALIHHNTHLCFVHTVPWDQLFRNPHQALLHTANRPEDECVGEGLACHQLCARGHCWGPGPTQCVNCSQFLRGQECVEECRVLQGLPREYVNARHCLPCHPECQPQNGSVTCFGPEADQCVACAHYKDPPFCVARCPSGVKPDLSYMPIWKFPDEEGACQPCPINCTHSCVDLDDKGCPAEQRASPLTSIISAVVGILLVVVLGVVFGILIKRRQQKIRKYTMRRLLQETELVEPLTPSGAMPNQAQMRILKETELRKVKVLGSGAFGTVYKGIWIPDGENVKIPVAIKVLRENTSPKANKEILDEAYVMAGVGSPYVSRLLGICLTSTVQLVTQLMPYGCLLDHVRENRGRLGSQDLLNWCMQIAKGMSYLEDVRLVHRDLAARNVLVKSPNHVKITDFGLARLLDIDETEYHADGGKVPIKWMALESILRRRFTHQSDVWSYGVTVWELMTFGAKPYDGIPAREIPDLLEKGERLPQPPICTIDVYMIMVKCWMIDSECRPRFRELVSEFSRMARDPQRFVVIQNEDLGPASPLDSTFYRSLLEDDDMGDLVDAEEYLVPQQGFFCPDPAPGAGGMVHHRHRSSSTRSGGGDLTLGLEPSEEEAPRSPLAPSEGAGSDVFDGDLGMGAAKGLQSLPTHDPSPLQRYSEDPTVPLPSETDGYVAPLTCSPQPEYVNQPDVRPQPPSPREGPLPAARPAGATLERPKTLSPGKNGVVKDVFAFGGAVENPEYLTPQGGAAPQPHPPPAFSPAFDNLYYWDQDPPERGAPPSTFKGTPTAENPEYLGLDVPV

| Structure (SMILES) | viability [1] | Her2 level [2] | viability [3] | viability [4] | viability [5] | differential viability (reversal) ([6]; H69AR cells + 2 uM doxorubicin) | viability [6, 9] | viability [6, 10] | inhibition [7] | inhibition [8] |
| --- | --- | --- | --- | --- | --- | --- | --- | --- | --- | --- |
| CCCCCC(=O)N1CC2(CC)CN(C(=O)CCCCC)CC(CC)(C1)C2=O | 89% | 124% (inactive) | 89% (inactive) | 91.7% (inactive) | 83.3% (inactive) | -6.35% (inactive) | 89.7% | 83.3% | 0.51% (inactive) | -7.33% (inactive) |
| C/C(NC1CCCC1)=C(/C#N)C(N)=O | 108% | 99% (inactive) | 108% (inactive) | 116% (inactive) | 111% (inactive) | 10.3% (inactive) | 101% | 111% | -4.21% (inactive) | 3.11% (inactive) |
| C=CCOc1nc(N(C)C)nc(N(C)C)n1 | 92.5% | 87% (inactive) | 92.5% (inactive) | 93.9% (inactive) | 98.2% (inactive) | 9.33% (inactive) | 88.8% | 98.2% | -4.67% (inactive) | 1.31% (inactive) |
| O=C1CC(N2CCOCC2)C(=O)N1c1ccc2c(c1)OCO2 (stereo not given) | 102% | 92.5% (inactive) | 102% (inactive) | 92% (inactive) | 104% (inactive) | -4.17% (inactive) | 108% | 104% | -2.11% (inactive) | 0.32% (inactive) |
| Cc1ccc(-c2cc(C(=O)O)n[nH]2)o1 | 95.5% | 128% (inactive) | 95.5% (inactive) | 98.7% (inactive) | 99.3% (inactive) | -1.46% (inactive) | 101% | 99.3% | -3.01% (inactive) | -0.16% (inactive) |
| O=C(CSc1nc(-c2ccccc2)cs1)NCc1ccco1 | 100% | 102% (inactive) | 100% (inactive) | 103% (inactive) | 94.8% (inactive) | 1.79% (inactive) | 93% | 94.8% | -6.08% (inactive) | -9.18% (inactive) |
| O=C1c2ccccc2C(=O)N1CC(O)Cn1nnc2ccccc21 (stereo not given) | 120% | 108% (inactive) | 120% (inactive) | 90.9% (inactive) | 95.9% (inactive) | 4.44% (inactive) | 91.5% | 95.9% | -3.07% (inactive) | -3.71% (inactive) |
| O=C(NCc1ccccn1)C(C(=O)c1ccc(F)cc1)n1ccccc1=O (stereo not given) | 86.5% | 95.5% (inactive) | 86.5% (inactive) | 97.9% (inactive) | 96.4% (inactive) | -3.97% (inactive) | 100% | 96.4% | -4.05% (inactive) | 4.1% (inactive) |
| c1ccc(-c2noc(C34CC5CC(CC(C5)C3)C4)n2)nc1 | 130% | 106% (inactive) | 130% (inactive) | 94.8% (inactive) | 83.4% (inactive) | 17.3% (inactive) | 66.2% | 83.4% | -4.87% (inactive) | 2.13% (inactive) |
| COc1cc(C2C(C(=O)c3ccc(C)o3)=C(O)C(=O)N2c2cc(C)on2)cc(Br)c1O (stereo not given) | 102% | 93% (inactive) | 102% (inactive) | 99.8% (inactive) | 95.7% (inactive) | 8.72% (inactive) | 86.9% | 95.7% | -1.97% (inactive) | -3.49% (inactive) |
| O=C(Nc1ccc2c(c1)OCO2)C(c1ccc(Cl)cc1)N1CCN(C(=O)c2ccco2)CC1 (stereo not given) | 71% | 80.5% (inactive) | 71% (inactive) | 103% (inactive) | 91.4% (inactive) | 6.85% (inactive) | 84.5% | 91.4% | -5.27% (inactive) | 2.3% (inactive) |
| CC(=O)NCCn1c(SCC(=O)NCC2CCCO2)nc2ccccc2c1=O (stereo not given) | 95% | 99% (inactive) | 95% (inactive) | 109% (inactive) | 98.5% (inactive) | 10.1% (inactive) | 88.4% | 98.5% | -0.26% (inactive) | -8.1% (inactive) |
| CCOC(=O)c1c(C)c(C(=O)NCCN2CCOCC2)c(C)n1C | 89.5% | 91% (inactive) | 89.5% (inactive) | 107% (inactive) | 86.7% (inactive) | -3.83% (inactive) | 90.5% | 86.7% | -10.7% (inactive) | 1.11% (inactive) |
| COc1ccccc1CN1C(=O)CCC1(C)C(=O)NC1CCCCCC1 (stereo not given) | 83% | 99% (inactive) | 83% (inactive) | 101% (inactive) | 98.1% (inactive) | 2.86% (inactive) | 95.2% | 98.1% | -2.13% (inactive) | 2.62% (inactive) |
| COC(=O)c1c(NC(=O)CSc2nnc(-c3cccnc3)n2Cc2ccco2)sc(C)c1C | 87% | 77% (inactive) | 87% (inactive) | 71.5% (inactive) | 83.7% (inactive) | 9.16% (inactive) | 74.5% | 83.7% | -5.14% (inactive) | -6.03% (inactive) |
| N#CC1=C(SCC(=O)NC2CCCCC2)NC(=O)CC1c1ccco1 (stereo not given) | 113% | 98% (inactive) | 113% (inactive) | 74.8% (inactive) | 30.6% (active) | -52.5% (inactive) | 83.1% | 30.6% | -6.53% (inactive) | 0.97% (inactive) |
